From PubChem
The list is not random: actives were taken first. Their share in the collection is about 1.9%.
EBI2 antag – blocks human EBI2 receptor beta-arrestin signaling. P32249. hit rate 0.81% among 360,000. inhibition, % at 5 µM. EBI2 beta-arrestin recruitment, luminescence, 7a,25-OHC stimulated; in the data active = inhibition above about 38%;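 note: enzyme fragment complementation signal reports receptor beta-arrestin coupling in cells; 0% = agonist plus DMSO wells and 100% = wells without agonist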
APJ agonist – activates the human apelin receptor APJ. P35414. CHO-K1 APJ PathHunter beta-arrestin, luminescence; 0% DMSO wells, 100% apelin. activation, % at 20 µM. hit rate 0.11% among 330,000;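 active = activation more than six SD over the plate average, tested at 20 µM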;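 note: 0% = DMSO alone and 100% = apelin-13 at 10 nM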
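Material: engineered CHO-K1 APJ arrestin reporter cells; amount: 1000 CHO-K1 reporter cells seeded per well; incubation: compound stimulation 90 min at 25 °C, detection 60 min; signal: luminescent beta-gal fragment complementation, chemiluminescent substrate; read-out basis: APJ agonist activity; controls: DMSO-only wells as negative, 10 nM Apelin-13 as positive control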
CXCR6 inh – blocks human CXCR6 beta-arrestin recruitment | O00574 | CHO-K1 PathHunter CXCR6 beta-arrestin, luminescence | inhibition, % at 20 µM | hit rate 0.36% among 360,000 | AID 602244; in the data active = inhibition above about 34%, passing the limit was not always enough;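 note: antagonist mode with CXCL16 agonist at 10 nM final; 0% = 10 nM CXCL16 with DMSO and 100% = unstimulated wells without agonist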
Target sequence (O00574 whole entry, looked up): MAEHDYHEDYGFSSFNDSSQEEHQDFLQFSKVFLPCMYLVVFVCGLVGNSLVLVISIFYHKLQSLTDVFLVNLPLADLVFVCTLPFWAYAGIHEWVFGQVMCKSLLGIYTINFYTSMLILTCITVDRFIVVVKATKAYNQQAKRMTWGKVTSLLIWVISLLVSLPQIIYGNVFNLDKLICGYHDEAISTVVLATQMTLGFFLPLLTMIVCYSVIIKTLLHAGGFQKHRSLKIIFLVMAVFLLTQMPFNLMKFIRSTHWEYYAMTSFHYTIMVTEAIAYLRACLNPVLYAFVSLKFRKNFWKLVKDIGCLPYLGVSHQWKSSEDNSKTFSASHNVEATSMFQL
TAG inh – triacylglycerol accumulation inhibition | H9c2 cells, Nile Red lipid (TAG) fluorescence; cells loaded with 200 µM oleic acid | inhibition, % at 12.5 µM | hit rate 0.66% among 230,000;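 active = pattern-corrected inhibition of lipid staining of at least 50% with the nuclear-stain viability signal not falling by more than 50%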;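 note: 0% = DMSO wells and 100% = triacsin C control wells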
CCR6 antagonist – antagonists of human CCR6 receptor. AID 493098. inhibition, % at 20 µM. hit rate 0.49% among 340,000. P51684. CHO-K1 CCR6 PathHunter beta-arrestin, luminescence, CCL20-stimulated;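 active = compounds whose inhibition of the agonist-driven luminescence signal at 20 µM reaches about 50%, limit read from the data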;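 note: cells stimulated with CCL20 at 14 nM final; plate controls were DMSO with CCL20 for no effect and DMSO without agonist for full effect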
Target sequence (P51684 whole entry, looked up): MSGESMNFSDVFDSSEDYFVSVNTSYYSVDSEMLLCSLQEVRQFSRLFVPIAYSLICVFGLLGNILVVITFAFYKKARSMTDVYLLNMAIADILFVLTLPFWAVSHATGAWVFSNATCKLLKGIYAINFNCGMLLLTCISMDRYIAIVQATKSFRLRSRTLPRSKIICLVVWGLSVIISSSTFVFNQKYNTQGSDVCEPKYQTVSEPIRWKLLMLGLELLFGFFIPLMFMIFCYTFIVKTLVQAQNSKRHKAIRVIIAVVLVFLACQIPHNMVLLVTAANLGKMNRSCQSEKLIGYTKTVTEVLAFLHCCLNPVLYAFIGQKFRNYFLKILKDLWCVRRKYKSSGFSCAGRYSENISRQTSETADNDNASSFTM
APJ antag – APJ receptor antagonism | P35414 | CHO-K1 APJ beta-arrestin complementation, luminescence | hit rate 0.32% among 330,000 | inhibition, % at 20 µM;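 active = inhibition above about 40% at 20 µM, limit read from the data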;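 note: cells challenged with 10 nM apelin-13 agonist together with compound; plate controls were apelin-13 plus DMSO wells for no effect and DMSO wells lacking apelin-13 for full effect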
APJ antag confirm – APJ receptor antagonism confirmation; shares compounds with APJ antag; APJ beta-arrestin recruitment, luminescence, antagonist mode; inhibition, % at 20 µM; hit rate 66% among 950; in the data active = inhibition above about 50%
Numbers without * were called inactive; x = not tested or not shown.

SMILES | EBI2 antag | APJ agonist | CXCR6 inh | TAG inh | CCR6 antagonist | APJ antag | APJ antag confirm
O=[N+]([O-])c1cnc(Sc2ccncn2)s1 | 25.6 | 13.9 | 75.0* | 17.2 | 80.5* | 54.7* | 67.3*
Cc1ccc(N=Nc2ccc(O)c3ncccc23)cc1C | 14.2 | -12.9 | 40.3* | x | 55.2* | 52.6* | 67.6*
CC(=O)c1cccc([N+](=O)[O-])c1 | -1.5 | -2.5 | -0.4 | x | 6.8 | 10.1 | x
Cc1ccc(C(=O)NCC(=O)N(C)Cc2ccccc2C)s1 | -0.2 | x | 4.2 | -1.0 | x | x | x
C1=C(CCNCC2CC2)CCCC1 | 0.0 | 0.3 | 2.2 | x | -9.6 | 41.4* | 31.7
O=C(COC(=O)c1cnccn1)c1cccc([N+](=O)[O-])c1 | 3.0 | -13.4 | 32.5 | -3.3 | 52.8* | 41.9* | 79.4*
Oc1ccc(-c2nccs2)cc1 | 4.2 | x | 3.1 | -0.9 | -2.4 | x | x
Oc1ccc(F)c2cccnc12 | 3.6 | -1.8 | 28.5 | 19.2 | 37.9 | -16.6 | x
COCCn1cnc2c(c1=O)c1nc3ccccc3nc1n2/N=C/c1ccco1 | 0.3 | 3.4 | -0.8 | 7.3 | 3.9 | 14.7 | x
Oc1ccccc1N=Nc1nc(-c2ccccc2)c(-c2ccccc2)[nH]1 | 0.4 | -12.0 | 32.7 | -4.2 | 70.2* | 61.5* | 104.0*
COc1ccc(S(=O)(=O)N(C)C[C@H]2Oc3ncc(Br)cc3C(=O)N([C@@H](C)CO)C[C@@H]2C)cc1 | 4.5 | x | -0.9 | 6.8 | x | x | x
CCOc1ccc(OCCNC(=O)c2cc(C3CC3)nc3c2cnn3C(C)C)cc1 | 16.6 | -1.2 | 6.8 | -28.4 | 19.7 | 4.6 | x
COC(=O)C(C#N)c1nc2ccccc2nc1N1CCN(Cc2ccc3c(c2)OCO3)CC1 (centres undefined) | x | -1.4 | x | x | x | -4.9 | x
COc1cc(C(=O)NC(=S)N(CCC#N)Cc2cccnc2)cc(OC)c1OC | -13.6 | -1.0 | -3.7 | -2.8 | 3.5 | 5.8 | x
CCC(=O)Nc1ccc(S(=O)(=O)N2CCCCC2)cc1OC | 0.8 | -3.7 | 11.4 | x | -10.4 | 41.2* | -33.9
Cc1[nH]c2ccccc2c1CN1CCC(Cc2ccccc2)CC1 | 9.5 | -2.5 | 1.3 | 109.2 | -4.6 | -12.1 | x
COc1ccc(C(=O)CNc2cccc(F)c2)cc1 | -0.5 | -10.9 | 34.7 | x | 59.7* | 45.0* | 94.6*
CCOC(=O)C1=C(C)N=c2s/c(=C/c3cccc([N+](=O)[O-])c3O)c(=O)n2C1c1ccc(OC)cc1OC (centres undefined) | -5.1 | -7.3 | 40.8* | 9.8 | 63.6* | 56.6* | 97.8*
O=C(c1ccc(F)c(F)c1)N1CCC2(CC1)NCCc1[nH]cnc12 | -11.3 | 0.2 | 0.6 | x | 4.8 | 15.8 | x
Cc1nc2ccc([N+](=O)[O-])cc2nc1C | -12.3 | -0.2 | 3.4 | -5.8 | -9.4 | -13.0 | x
Cc1nnsc1C(=O)NNc1ccc(C(C)(C)C)cc1 | 16.4 | -15.4 | -4.3 | -17.5 | 10.4 | 59.1* | 146.4*
O=S1(=O)Nc2c(ccc3cccnc23)-c2ccccc21 | 36.9 | -11.0 | 42.3* | x | 60.7* | 52.6* | 43.0
COc1cc([N+](=O)[O-])ccc1NC(=S)NNC(=O)CCC(=O)Nc1ccccc1Cl | 7.3 | -13.7 | 31.0 | -3.7 | 33.8 | 44.5* | 50.9*
O=C(NC1CCCCC1)C(c1ccc(F)cc1)N(C(=O)c1csnn1)C1CCCC1 (centres undefined) | 11.0 | 0.3 | 0.7 | x | 11.9 | 13.2 | x
Oc1ccccc1/C=N/Nc1cc(N2CCCC2)nc(N2CCCC2)n1 | 27.6 | -2.7 | 15.7 | x | 34.7 | 42.3* | 41.9
SMILES | EBI2 antag | APJ agonist | CXCR6 inh | TAG inh | CCR6 antagonist | APJ antag | APJ antag confirm
COc1cc(/C=C2\SC(=S)N(C(C(=O)O)c3ccccc3)C2=O)ccc1O (centres undefined) | 0.4 | -10.2 | 42.0* | -13.4 | 47.1 | 50.0* | 91.2*
COc1cc2c(cc1OC)[C@@H](NC(=O)COc1ccccc1)[C@H](OCc1ccccc1)C2 | -0.8 | x | 4.7 | -20.8 | 20.1 | x | x
CCCN(CCC)c1nc(-c2ccccn2)nc2ccccc12 | -2.9 | -10.0 | 36.8 | x | 34.7 | 41.2* | 80.4*
Oc1c(C=Nc2cccc3cccnc23)sc2ccccc12 | x | -30.1 | x | x | x | 92.4* | 142.9*
N#C/C(=C\c1ccc(OCc2cccc(C(=O)O)c2)cc1)C(=O)NCc1ccco1 | 4.1 | -3.4 | 3.8 | 8.3 | 12.9 | 1.4 | x
CCN1/C(=C2\C(=O)N(C)C(=S)N2C)C=Cc2ccccc21 | -3.7 | -5.4 | 3.8 | x | 12.5 | 20.4 | x
O=C(NNc1ccc(-c2csnn2)cc1)c1cc(Cl)cc(Cl)c1 | 14.2 | -8.3 | 14.5 | 5.1 | 47.3 | 53.8* | 64.6*
O=C(CNS(=O)(=O)c1ccccc1)OCC(=O)c1cccc([N+](=O)[O-])c1 | 2.8 | -4.2 | 30.9 | x | 47.4 | 45.7* | 87.3*
CCCCN(CCCC)C(=S)N/N=C/c1c(C)[nH]n(-c2ccccc2)c1=O | 48.9* | -13.7 | 98.5* | 10.8 | 112.5* | 75.3* | 126.4*
COc1ccccc1N1CCN(C(=S)NC(=O)/C=C/c2ccccc2)CC1 | 7.4 | -0.1 | 10.2 | 20.7 | 24.3 | 8.6 | x
C[C@H]1CN([C@@H](C)CO)C(=O)CCCn2nncc2CO[C@@H]1CN(C)S(=O)(=O)c1cn(C)cn1 | -4.3 | x | 3.8 | 10.2 | x | x | x
O=[N+]([O-])c1ccc(Oc2ccc(C(F)(F)F)cn2)cc1 | 8.3 | -3.0 | -11.2 | -9.0 | 13.0 | 0.8 | x
CCC(C)c1ccc(S(=O)(=O)N2CCN(c3ccccn3)CC2)cc1 (centres undefined) | 3.3 | -0.3 | -2.2 | x | 19.4 | 10.6 | x
CN(C)c1ccc(N=Nc2ccc(S(=O)(=O)O)cc2)c2ccccc12 | 12.4 | -8.1 | 42.4* | x | 62.0* | 41.0* | 92.3*
Cc1ccc2oc(/N=C(\N)NC(=O)C(C)(C)C)nc2c1 | 16.0 | -11.7 | 70.9* | 6.5 | 70.2* | 54.2* | 15.3
COc1ccc(C(=O)CNc2ccccc2CO)cc1 | 4.4 | -7.8 | 17.7 | -6.6 | 91.5* | 40.1* | 148.5*
O=S(=O)(N/N=C\c1ccc(-c2ccccc2Cl)o1)c1ccccc1 | 13.5 | -12.2 | 16.3 | -12.3 | 45.6 | 58.7* | 58.7*
COc1cc2c3c(c1)C(C)=CC(C)(C)N3C(=O)C2=O | -16.3 | -4.3 | 1.8 | 23.1 | 10.7 | 8.8 | x
N#CC1=C(N)Oc2cc(N)ccc2C1c1ccc(F)cc1F (centres undefined) | 3.8 | 2.1 | 11.4 | -22.1 | 9.7 | 14.5 | x
COc1ccc2c(c1)C(=O)[C@@H](O)[C@H](c1ccc(OC)c(Br)c1)O2 | 8.7 | -20.4 | 26.0 | 5.7 | 59.1* | 40.0* | 79.7*
